pIC50: −log10 of the molar value. Blank lines part the entries; values can stand above or below the compound they belong to. Calls of active or inactive are those of the source. The rule behind the calls is not given here.
Legend:
[1] = target: Potassium voltage-gated channel subfamily A member 5 (Homo sapiens, UniProt P22460); assay: Antagonist activity at human Kv1.5 channel expressed in CHO cell membrane by HT clamp assay; type: functional, cell-based
Procedure, shortened: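 IC50 from 10-point concentration-response curves by HT-clamp voltage clamp, 3-4 cells per point. A reference Kv1.5 antagonist was run as positive control.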

Rattus norvegicus [2] = organism: Rattus norvegicus; assay: Increase in ventricular refractory period in surgically instrumented rat electrophysiology model; type: functional, organism-based; conditions: Cardiac ventricle
Rattus norvegicus [3] = organism: Rattus norvegicus; assay: Increase in atrial refractory period in surgically instrumented rat electrophysiology model; type: functional, organism-based; conditions: Cardiac atrium
Rattus norvegicus [4] = organism: Rattus norvegicus; assay: Effect on AV node refractory period in surgically instrumented rat electrophysiology model at 35 uM; type: functional, organism-based
[5] = target: Voltage-gated inwardly rectifying potassium channel KCNH2 (Homo sapiens, UniProt Q12809); assay: Binding affinity to hERG potassium channel
Sequence of Voltage-gated inwardly rectifying potassium channel KCNH2 (Q12809 whole entry): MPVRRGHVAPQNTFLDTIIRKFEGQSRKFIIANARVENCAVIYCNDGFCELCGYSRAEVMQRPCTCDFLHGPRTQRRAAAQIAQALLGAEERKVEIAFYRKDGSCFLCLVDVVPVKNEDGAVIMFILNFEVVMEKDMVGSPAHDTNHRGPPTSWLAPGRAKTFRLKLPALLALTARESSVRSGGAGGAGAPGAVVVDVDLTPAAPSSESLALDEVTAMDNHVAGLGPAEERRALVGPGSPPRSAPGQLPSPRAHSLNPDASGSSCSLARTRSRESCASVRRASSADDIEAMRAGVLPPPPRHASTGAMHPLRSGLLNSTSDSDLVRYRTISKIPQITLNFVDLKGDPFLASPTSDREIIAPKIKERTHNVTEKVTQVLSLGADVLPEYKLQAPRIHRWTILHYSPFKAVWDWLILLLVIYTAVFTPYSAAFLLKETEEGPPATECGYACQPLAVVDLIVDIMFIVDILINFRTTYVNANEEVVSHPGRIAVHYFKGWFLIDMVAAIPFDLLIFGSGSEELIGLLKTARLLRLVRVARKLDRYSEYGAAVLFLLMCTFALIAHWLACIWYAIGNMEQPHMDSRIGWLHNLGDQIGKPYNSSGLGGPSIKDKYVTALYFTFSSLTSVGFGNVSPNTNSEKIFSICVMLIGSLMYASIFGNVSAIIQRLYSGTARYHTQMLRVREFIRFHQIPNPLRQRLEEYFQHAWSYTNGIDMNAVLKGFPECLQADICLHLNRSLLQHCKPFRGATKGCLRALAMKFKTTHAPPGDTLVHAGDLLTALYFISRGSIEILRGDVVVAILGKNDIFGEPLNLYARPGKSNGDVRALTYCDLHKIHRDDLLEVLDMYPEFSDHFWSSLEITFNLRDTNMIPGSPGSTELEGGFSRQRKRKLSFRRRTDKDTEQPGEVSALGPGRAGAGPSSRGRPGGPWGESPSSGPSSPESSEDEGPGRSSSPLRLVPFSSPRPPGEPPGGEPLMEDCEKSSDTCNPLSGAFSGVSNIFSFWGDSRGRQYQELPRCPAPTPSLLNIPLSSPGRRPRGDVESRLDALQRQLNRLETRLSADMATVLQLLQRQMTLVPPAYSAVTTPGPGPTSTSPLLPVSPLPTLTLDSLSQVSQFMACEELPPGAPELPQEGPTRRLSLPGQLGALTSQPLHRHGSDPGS

[6] = Bioavailability in rat; type: ADME, organism-based; conditions: in vivo
[7] = Clearance in rat; type: ADME, organism-based; conditions: in vivo
Rattus norvegicus [8] = organism: Rattus norvegicus; assay: Increase in atrial refractory period in surgically instrumented rat electrophysiology model; conditions: Cardiac atrium
Rattus norvegicus [9] = organism: Rattus norvegicus; assay: Increase in AV node refractory period in surgically instrumented rat electrophysiology model; type: functional, organism-based
[10] = Volume of distribution in rat; type: ADME, organism-based; conditions: in vivo, read-out: Vdss
Canis familiaris [11] = organism: Canis familiaris; assay: Effect on ventricular refractory period in dog electrophysiology model; type: functional, organism-based; conditions: Canis lupus familiaris; Cardiac ventricle
Canis familiaris [12] = organism: Canis familiaris; assay: Increase in atrial refractory period in dog electrophysiology model; type: functional, organism-based; conditions: Canis lupus familiaris; Cardiac atrium

Sequence of Potassium voltage-gated channel subfamily A member 5 (P22460 whole entry): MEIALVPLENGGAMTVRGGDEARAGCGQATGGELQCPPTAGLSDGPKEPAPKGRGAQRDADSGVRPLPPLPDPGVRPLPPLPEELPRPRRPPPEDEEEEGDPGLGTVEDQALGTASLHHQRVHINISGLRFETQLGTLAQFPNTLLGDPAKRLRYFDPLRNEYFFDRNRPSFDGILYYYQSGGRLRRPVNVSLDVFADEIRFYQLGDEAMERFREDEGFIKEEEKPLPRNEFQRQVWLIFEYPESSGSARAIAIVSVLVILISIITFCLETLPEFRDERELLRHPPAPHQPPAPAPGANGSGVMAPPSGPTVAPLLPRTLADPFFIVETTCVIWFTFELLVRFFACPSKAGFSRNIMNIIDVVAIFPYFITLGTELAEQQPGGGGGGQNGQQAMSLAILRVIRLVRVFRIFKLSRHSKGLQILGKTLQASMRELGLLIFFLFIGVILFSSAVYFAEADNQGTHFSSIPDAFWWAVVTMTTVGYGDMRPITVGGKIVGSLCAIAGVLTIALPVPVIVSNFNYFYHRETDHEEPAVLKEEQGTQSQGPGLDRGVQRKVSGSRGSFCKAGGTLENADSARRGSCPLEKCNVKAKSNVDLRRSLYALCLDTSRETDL

SMILES: COc1ccc2c(=O)n(CCO)c(C#N)c(-c3cccc(F)c3)c2c1
pIC50 [1]: 6.16

SMILES: COc1ccc2c(=O)n(C[C@H](O)CO)c(C#N)c(-c3ccccc3)c2c1
Activity (Rattus norvegicus [2]): Active
Activity (Rattus norvegicus [3]): Active
Activity (Rattus norvegicus [4]): inactive

SMILES: COc1ccc2c(=O)n(CC(O)CO)c(C#N)c(-c3cccc(F)c3)c2c1 (centres undefined)
pIC50 [1]: 6.06
pIC50 [5]: 4.47

SMILES: COc1ccc2c(-n3cnc(C)c3)nc(C#N)c(-c3cccc(F)c3)c2c1
pIC50 [1]: 6.59
Activity (Rattus norvegicus [3]): Active

SMILES: COc1ccc2c(NC[C@H](O)CO)nc(C#N)c(-c3ccccc3)c2c1
Activity (Rattus norvegicus [8]): Active
Activity (Rattus norvegicus [9]): Active
pIC50 [5]: 4.82

SMILES: COc1ccc2c(C(=O)NCCO)nc(C#N)c(-c3ccccc3)c2c1
Activity (Canis familiaris [11]): inactive
Activity (Rattus norvegicus [3]): Active
Activity (Canis familiaris [12]): Active
pIC50 [5]: < 4.52

SMILES: COCCN(C)CCn1c(C#N)c(-c2cccc(F)c2)c2cc(OC)ccc2c1=O
pIC50 [1]: 6.10

Further lines, with some results ahead:

pIC50 [1]: 6.92
SMILES: COc1ccc2c(=O)n(CC(CO)NCc3cccnc3)c(C#N)c(-c3ccccc3)c2c1 (centres undefined)
pIC50 [5]: 5.00

bioavailability [6]: 11%
clearance [7]: 26 mL/min/kg
pIC50 [1]: 6.72
SMILES: COc1ccc2c(=O)n(C)c(CN(C)C)c(-c3ccccc3)c2c1
pIC50 [5]: 5.28

pIC50 [1]: 6.60
SMILES: COc1ccc2c(=O)n(CC(O)CO)c(C#N)c(-c3cccc(C(F)(F)F)c3)c2c1 (centres undefined)

bioavailability [6]: 67%
clearance [7]: 13 mL/min/kg
pIC50 [1]: 6.80
Vd [10]: 1.7 L/kg
SMILES: COc1ccc2c(OC[C@H](O)CO)nc(C#N)c(-c3ccccc3)c2c1
Activity (Rattus norvegicus [8]): Active
pIC50 [5]: 4.69
